Activity calls are given as the source filed them.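 Rule for the calls: active = inhibition of 30% or more at any tested concentration; inactive = the rest.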
Target: M18 aspartyl aminopeptidase (Plasmodium falciparum)
Assay: PfM18AAP aspartyl aminopeptidase inhibitors, dose response, biochemical, QFRET fluorogenic substrate, set 2 (AID 624177)
Settings: recombinant PfM18AAP, H-Glu-NHMec fluorogenic substrate cleavage
Procedure, shortened: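 Test system: purified recombinant P. falciparum M18 aspartyl aminopeptidase (rPFM18AAP). Amount: 5 µg/mL rPFM18AAP. Schedule: 90 min reaction, room temperature. Measured by: fluorescence at 370/460 nm. Benchmarks: no-enzyme background control.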

Structure (SMILES) | IC50
Oc1ccc(C2CCN(c3ccnc4ccccc34)C2)cc1O (centres undefined) | 6.55 µM
CCN(CCc1ccc(O)c(O)c1)c1c2ccccc2nc2ccccc12 | 16.9 µM
Oc1ccc(C2CCCN(c3ccnc4ccccc34)C2)cc1O (centres undefined) | 7.32 µM
Oc1ccc(C2CCN(c3ccnc4ccccc34)CC2)cc1O | 4.6 µM

The next lines start with the values.

IC50 | Structure (SMILES)
9.8 µM | Oc1ccc(CCNc2ccnc3c(F)cccc23)cc1O
10.3 µM | CN(CCCc1ccc(O)c(O)c1)c1ccnc2ccccc12
14.5 µM | Cc1cccc2c(NCCc3ccc(O)c(O)c3)ccnc12
40.1 µM | CN(CCCc1ccc(O)c(O)c1)c1c2ccccc2nc2ccccc12
7.69 µM | CN(CCc1ccc(O)c(O)c1)c1ncnc2ccccc12
8.46 µM | CN(CCc1ccc(O)c(O)c1)c1ccnc2cc(Cl)ccc12
47.6 µM | CC(C)(CNc1ccnc2ccccc12)c1ccc(O)c(O)c1
30 µM | CN(CCc1ccc(O)c(O)c1)c1c2ccccc2nc2ccccc12
11.9 µM | Cc1cccc2c(N(C)CCc3ccc(O)c(O)c3)ccnc12
16.6 µM | CC(Cc1ccc(O)c(O)c1)Nc1ccnc2ccccc12 (centres undefined)
10.8 µM | Oc1ccc(CCCNc2c3c(nc4ccccc24)CCCC3)cc1O
11.9 µM | Cc1cc(N(C)CCc2ccc(O)c(O)c2)c2ccccc2n1
16.5 µM | Oc1cccc(CCNc2ccnc3ccccc23)c1O
14.8 µM | Oc1ccc(CCNc2ccnc3cc(Cl)ccc23)cc1O
8.76 µM | CN(CCc1ccc(O)c(O)c1)c1ccnc2c(F)cccc12

Same assay, conditions: recombinant PfM18AAP, H-Glu-NHMec fluorogenic substrate cleavage; at 100 µM (top of the series)

Structure (SMILES) | inhibition
COc1ccc(CCN(C)c2ccnc3cc(Cl)ccc23)cc1OC | inactive
COc1ccc(CCN(C)c2ncnc3ccccc23)cc1OC | inactive
CCN(CCc1ccc(OC)c(OC)c1)c1c2ccccc2nc2ccccc12 | inactive
COc1cc(Br)c(CCNc2ccnc3ccccc23)cc1OC | inactive
CCOc1ccc2nccc(N(C)CCc3ccc(OC)c(OC)c3)c2c1 | inactive
COc1cc(Br)c(CCNc2c3ccccc3nc3ccccc23)cc1OC | inactive
COc1ccc(CCNc2c3c(nc4ccc(C)cc24)CCCC3)cc1OC | inactive
COc1ccc(CCNc2ncnc3ccccc23)cc1OC | inactive
COc1cc(Br)c(CCNc2c3c(nc4ccccc24)CCCC3)cc1OC | inactive
COc1ccc(C2CCN(c3ccnc4ccccc34)CC2)cc1OC | inactive
COc1ccc(CCN(C)c2c3ccccc3nc3ccccc23)cc1OC | inactive
COc1ccc(CCN(C)c2ccnc3c(F)cccc23)cc1OC | inactive
CCOc1ccc2nccc(NCCc3ccc(OC)c(OC)c3)c2c1 | inactive
COc1ccc(CCN(C)c2cc(C)nc3ccccc23)cc1OC | inactive
COc1ccc(C2CCN(c3ccnc4ccccc34)C2)cc1OC (centres undefined) | inactive
COc1ccc(CCNc2cc(C)nc3ccccc23)cc1OC | inactive
COc1ccc(CCNC(=O)c2cc(C)ccc2N)cc1OC | inactive
COc1ccc(CCCN(C)c2c3ccccc3nc3ccccc23)cc1OC | inactive
Nc1c2ccccc2nc2ccccc12 | inactive
COc1ccc(CCCNc2c3c(nc4ccccc24)CCCC3)cc1OC | inactive
Clc1c2c(nc3ccccc13)CCCC2 | inactive

More lines, now with the values ahead:

inhibition | Structure (SMILES)
inactive | COc1ccc(CCNc2ccnc3c(C)cccc23)cc1OC
inactive | COc1ccc(CCN(C)c2ccnc3c(C)cccc23)cc1OC
inactive | COc1ccc(CCNc2ccnc3cc(Cl)ccc23)cc1OC
inactive | COc1ccc(CCNc2ccnc3c(F)cccc23)cc1OC
